The values below come from ChEMBL document CHEMBL3751702, “Comprehensive Analysis of Structure-Activity Relationships of α-Ketoheterocycles as sn-1-Diacylglycerol Lipase α Inhibitors” (J Med Chem, 2015).

The target in the test is T1, Diacylglycerol lipase-alpha (Homo sapiens, UniProt Q9Y4D2).
T1 sequence (Q9Y4D2 whole entry): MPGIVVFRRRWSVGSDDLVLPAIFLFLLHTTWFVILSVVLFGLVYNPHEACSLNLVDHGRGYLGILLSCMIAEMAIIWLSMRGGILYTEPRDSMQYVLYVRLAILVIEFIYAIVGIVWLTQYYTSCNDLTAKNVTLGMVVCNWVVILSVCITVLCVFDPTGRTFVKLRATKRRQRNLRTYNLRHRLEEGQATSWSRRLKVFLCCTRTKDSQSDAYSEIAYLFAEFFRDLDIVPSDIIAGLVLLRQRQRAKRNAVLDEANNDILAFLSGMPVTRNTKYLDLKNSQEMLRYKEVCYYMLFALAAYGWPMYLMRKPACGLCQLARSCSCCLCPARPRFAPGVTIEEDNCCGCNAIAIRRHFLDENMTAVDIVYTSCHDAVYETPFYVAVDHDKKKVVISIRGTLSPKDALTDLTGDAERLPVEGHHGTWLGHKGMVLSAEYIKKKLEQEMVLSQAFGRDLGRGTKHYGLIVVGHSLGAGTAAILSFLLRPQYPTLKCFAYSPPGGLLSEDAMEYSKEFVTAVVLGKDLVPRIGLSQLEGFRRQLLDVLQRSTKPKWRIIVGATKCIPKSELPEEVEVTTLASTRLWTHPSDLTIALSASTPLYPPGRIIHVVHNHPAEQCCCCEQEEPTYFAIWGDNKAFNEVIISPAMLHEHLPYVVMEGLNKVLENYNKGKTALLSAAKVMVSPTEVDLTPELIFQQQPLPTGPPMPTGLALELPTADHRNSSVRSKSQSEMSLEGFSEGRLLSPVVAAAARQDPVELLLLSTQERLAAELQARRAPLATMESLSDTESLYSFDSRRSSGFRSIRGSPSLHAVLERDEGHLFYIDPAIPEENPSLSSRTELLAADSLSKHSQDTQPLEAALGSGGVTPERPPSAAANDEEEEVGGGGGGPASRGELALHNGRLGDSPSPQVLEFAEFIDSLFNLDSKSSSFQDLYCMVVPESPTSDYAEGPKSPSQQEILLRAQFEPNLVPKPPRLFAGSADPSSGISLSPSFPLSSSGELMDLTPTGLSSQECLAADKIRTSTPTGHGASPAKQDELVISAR
Description: Inhibition of full-length human DAGLalpha expressed in HEK293T cell membranes using para-nitrophenylbutyrate by colorimetric assay. The test is classed as cell-based, HEK-293T. The gist of the method:
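Membranes from HEK293T cells transiently transfected with full-length human DAGL-α (pcDNA3.1; PEI transfection, harvested at 72 h), diluted to 0.05 μg/μL final protein in 50 mM HEPES pH 7.2. Screen at 10 μM in duplicate; dose response by 10-fold serial dilution.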

One may read the IC50 as the midpoint of a concentration-inhibition curve. A low value points to greater potency in that assay. `O=C(CCCCCCc1ccccc1)c1ncc(-c2ccccc2)o1` had an IC50 greater than 10 µM.

With `O=C(CCCCCCc1ccccc1)c1nnc(-c2ccccc2)o1`, the IC50 was greater than 10 µM.

The compound `O=C(CCCCCCc1ccccc1)c1nnc(-c2ccccn2)o1` showed an IC50 greater than 10 µM.

Turning to `O=C(CCCCCCCc1ccccc1)c1nc2ncccc2o1`, inhibition was half-maximal at 0.0468 µM (IC50).

Consider `O=C(CCCCCCc1ccccc1)c1nnc(-c2ccncc2)o1`, for which the IC50 was greater than 10 µM.

The compound `CCCCCCCCCCCCCCCC(=O)c1nc2ncccc2o1` gave an IC50 of 0.0646 µM.

Compound `CCCCCCCCCCCCCC(=O)c1nc2ncccc2o1` had an IC50 of 0.0741 µM.

For the compound `CCCCCCCCCC(=O)c1nc2ncccc2o1`, the half-inhibitory concentration (IC50) was 0.0741 µM.

`CCCCCC(=O)c1nc2ncccc2o1` gave a 50% inhibitory concentration (IC50) greater than 10 µM.

In turn, `CC(=O)c1nc2ncccc2o1` had a 50% inhibitory concentration (IC50) greater than 10 µM.

Take `O=C(CCCCCCCCc1ccccc1)c1nc2ncccc2o1`: half-maximal inhibition (IC50) required 0.00363 µM.

`CN(C)C(=O)c1cnc(C(=O)CCCCCCc2ccccc2)o1` had an IC50 greater than 10 µM.

On to `CC(=O)c1cnc(C(=O)CCCCCCc2ccccc2)o1`, for which the IC50 is greater than 10 µM.

`CNC(=O)c1cnc(C(=O)CCCCCCc2ccccc2)o1`: the IC50 was greater than 10 µM.

As for `CSc1cnc(C(=O)CCCCCCc2ccccc2)o1`, the IC50 is greater than 10 µM.

As to `O=C(CCCCCCc1ccccc1)c1ncco1`, the IC50 is greater than 10 µM.

Regarding `COc1ccc(-c2cnc(C(=O)CCCCCCc3ccccc3)o2)cc1`, the IC50 is greater than 10 µM.

With `O=C(CCCCCCc1ccccc1)c1ncc(-c2ccc(C(=O)C(F)(F)F)cc2)o1`, the IC50 is greater than 10 µM.

In turn, `Cc1ccc(-c2cnc(C(=O)CCCCCCc3ccccc3)o2)nc1` showed an IC50 greater than 10 µM.

On to `O=C(CCCCCCc1ccccc1)c1ncc(C(=O)C(F)(F)F)o1`, for which inhibition was half-maximal at 1.82 µM (IC50).

For `O=C(CCCCCCc1ccccc1)c1ncc(Cl)o1`, the IC50 was greater than 10 µM.

`O=Cc1cnc(C(=O)CCCCCCc2ccccc2)o1` gave an IC50 greater than 10 µM.

As to `N#Cc1cnc(C(=O)CCCCCCc2ccccc2)o1`, the IC50 was greater than 10 µM.

Compound `COC(=O)c1cnc(C(=O)CCCCCCc2ccccc2)o1` had an IC50 greater than 10 µM.

The compound `Cc1cnc(C(=O)CCCCCCc2ccccc2)o1` showed an IC50 greater than 10 µM.

For the compound `O=C(CCCCCCc1ccccc1)c1ncc(-c2ccc(F)cc2)o1`, the IC50 is greater than 10 µM.

For `O=C(CCCCCCc1ccccc1)c1ncc(-c2ccccc2F)o1`, the IC50 was greater than 10 µM.

Regarding `CCCCCCCC(=O)c1nc2ncccc2o1`, the midpoint of inhibition, the IC50, lay at 0.631 µM. This counts as sub-micromolar.

In the case of `CCCCCCCCCCCC(=O)c1nc2ncccc2o1`, the IC50 is 0.0309 µM.

For the compound `O=C(CCCc1ccccc1)c1nc2ncccc2o1`, the IC50 was 2.24 µM.

Compound `CCCCCCCC/C=C\CCCCCCCC(=O)c1nc2ncccc2o1` had a half-maximal inhibitory concentration (IC50) of 0.0263 µM.

Compound `O=C(CCCCCCc1ccccc1)c1nnc(-c2cccnc2)o1` showed an IC50 greater than 10 µM.

`O=C(CCCCCCc1ccccc1)c1nc2ncccc2o1` had an IC50 of 0.525 µM.

Take `O=C(CCCCCCc1ccccc1)c1ncc(Br)o1`: the IC50 was greater than 10 µM.

`O=C(CCCCCCc1ccccc1)c1ncc(C(F)(F)F)o1` showed an IC50 greater than 10 µM.

Take `CS(=O)(=O)c1cnc(C(=O)CCCCCCc2ccccc2)o1`: the IC50 is greater than 10 µM.

With `CC(C)(C)C(=O)c1coc(C(=O)CCCCCCc2ccccc2)n1`, the IC50 is 0.479 µM.

For the compound `O=C(CCCCCCc1ccccc1)c1ncc(-c2ccc(C(F)(F)F)cn2)o1`, the IC50 was greater than 10 µM.

As for `CS(=O)(=O)c1coc(C(=O)CCCCCCc2ccccc2)n1`, the IC50 is 0.389 µM.

Take `O=C(CCCCCCc1ccccc1)c1nnc(-c2ccccc2)[nH]1`: the IC50 was greater than 10 µM.

For `C=CCCCCCCCC(=O)c1nc2ncccc2o1`, half-maximal inhibition (IC50) was put at 0.55 µM.

`COc1cnc(C(=O)CCCCCCc2ccccc2)o1` showed an IC50 greater than 10 µM.

Compound `O=C(CCc1ccccc1)c1nc2ncccc2o1` gave an IC50 of 18.2 µM.

In turn, `COc1ccc(-c2cnc(C(=O)CCCCCCc3ccccc3)o2)nc1` showed an IC50 greater than 10 µM.

`O=C(CCCCCCc1ccccc1)c1ncc(-c2cccc(F)c2)o1` had an IC50 greater than 10 µM.

The compound `CCCCC(=O)c1nc2ncccc2o1` gave an IC50 greater than 10 µM.

`O=C(CCCCCCc1ccccc1)c1nnc(-c2ccco2)o1` gave an IC50 greater than 10 µM.

For the compound `O=C(CCCCCCc1ccccc1)c1nc(Br)co1`, the IC50 was greater than 10 µM.

In turn, `O=C(CCCCCCc1ccccc1)c1ncno1` had an IC50 greater than 10 µM.

In the case of `Cn1nnnc1C(=O)CCCCCCc1ccccc1`, the IC50 was greater than 10 µM.

For `O=C(CCCCCCc1ccccc1)c1cccnn1`, the IC50 is greater than 10 µM.

By pIC50 is commonly meant −log10 of the IC50, conventionally taken in molar units. Low readings indicate a high IC50, high ones a low IC50. With `O=C(CCCCCCc1ccccc1)c1nnn[nH]1`, the IC50 is greater than 10 µM. Where the note is “hek-293t”, the pIC50 is reported as less than 5.

The compound `O=C(CCCCCCc1ccccc1)c1nc(-c2ccccc2)co1` gave an IC50 of 8.71 µM.

In turn, `CNC(=O)c1coc(C(=O)CCCCCCc2ccccc2)n1` had an IC50 greater than 10 µM.

In turn, `O=Cc1coc(C(=O)CCCCCCc2ccccc2)n1` gave an IC50 of 1.51 µM.

With `CSc1coc(C(=O)CCCCCCc2ccccc2)n1`, the IC50 is greater than 10 µM.

As to `O=C(CCCCCCc1ccccc1)c1nc(C(=O)C(F)(F)F)co1`, the IC50 is 0.123 µM.

Take `COC(=O)c1coc(C(=O)CCCCCCc2ccccc2)n1`: the midpoint of inhibition, the IC50, lay at 0.631 µM.

Turning to `O=C(CCCCCCc1ccccc1)c1nc(-c2ccccn2)co1`, the IC50 was greater than 10 µM.

For the compound `CC(=O)c1coc(C(=O)CCCCCCc2ccccc2)n1`, the midpoint of inhibition, the IC50, lay at 0.123 µM.

The compound `O=C(CCCCCCc1ccccc1)c1nc(C(F)(F)F)co1` gave a concentration for half-maximal inhibition (IC50) of 0.214 µM.

On to `O=C(CCCCCCc1ccccc1)c1nc(I)co1`, for which the IC50 was 2.34 µM. This IC50 lies about 11-fold higher than the previous one.

In turn, `Cc1coc(C(=O)CCCCCCc2ccccc2)n1` gave an IC50 greater than 10 µM.

Consider `N#Cc1coc(C(=O)CCCCCCc2ccccc2)n1`, for which it took 0.575 µM to reach half-maximal inhibition (IC50).

With `O=C(CCCCCCc1ccccc1)c1nc(Cl)co1`, 2.4 µM corresponded to half-maximal inhibition (IC50).

In turn, `CN(C)C(=O)c1coc(C(=O)CCCCCCc2ccccc2)n1` showed an IC50 of 3.39 µM.

Turning to `O=C(CCCCc1ccccc1)c1nc2ncccc2o1`, the half-maximal inhibitory concentration (IC50) is 0.204 µM.

As for `O=C(CCCCCCc1ccccc1)c1nc(-c2cccs2)no1`, the 50% inhibitory concentration (IC50) is 1.95 µM. Against the preceding compound, the IC50 is about 9.6-fold higher.

As for `O=C(O)c1cccc(-c2noc(C(=O)CCCCCCc3ccccc3)n2)n1`, the IC50 was greater than 10 µM.

Compound `Cn1nnc(C(=O)CCCCCCc2ccccc2)n1` had an IC50 greater than 10 µM.

Turning to `O=C(CCCCCCc1ccccc1)c1nnn(-c2ccccn2)n1`, the IC50 is greater than 10 µM.

The compound `O=C(CCCCCCc1ccccc1)c1nnco1` gave an IC50 of 2.69 µM.

Take `COC(=O)c1nc(C(=O)CCCCCCc2ccccc2)no1`: the IC50 is greater than 10 µM.

With `COC(=O)c1nnc(C(=O)CCCCCCc2ccccc2)[nH]1`, the IC50 is greater than 10 µM.

With `O=C(CCCCCCc1ccccc1)c1nnn(-c2ccco2)n1`, the IC50 is greater than 10 µM.

For the compound `O=C(CCCCCCc1ccccc1)c1noc(-c2ccccn2)n1`, the IC50 is greater than 10 µM.

The compound `O=C(CCCCCCc1ccccc1)c1noc(-c2cccs2)n1` had an IC50 greater than 10 µM.

For `O=C(CCCCCCc1ccccc1)c1nc(-c2ccccn2)no1`, half-maximal inhibition (IC50) was put at 2.75 µM.

Consider `O=C(CCCCCCc1ccccc1)c1nc(-c2ccco2)no1`, for which half-maximal inhibition (IC50) required 0.933 µM. This IC50 lies about 2.9-fold lower than the previous one.

`N#Cc1cccc(-c2noc(C(=O)CCCCCCc3ccccc3)n2)n1` showed an IC50 of 1.05 µM.

In the case of `O=C(CCCCCCc1ccccc1)c1nnc(-c2ccco2)[nH]1`, the IC50 was greater than 10 µM.

As for `O=C(CCCCCCc1ccccc1)c1nnc(-c2cccs2)[nH]1`, the IC50 was greater than 10 µM.

`O=C(CCCCCCc1ccccc1)c1ccc(-c2ccccn2)nn1` had an IC50 greater than 10 µM.

`O=C(CCCCCCc1ccccc1)c1ccc(-c2cccs2)nn1` showed an IC50 greater than 10 µM.

As for `O=C(CCCCCCc1ccccc1)c1nc(-c2cccc(I)n2)no1`, the IC50 was greater than 10 µM.

Turning to `O=C(CCCCCCc1ccccc1)c1ccc(-c2ccco2)nn1`, the 50% inhibitory concentration (IC50) is greater than 10 µM.

The compound `O=C(CCCCCCc1ccccc1)c1noc(-c2ccco2)n1` had an IC50 greater than 10 µM.

In the case of `O=C(CCCCCCc1ccccc1)c1nnn(-c2cccs2)n1`, the IC50 is greater than 10 µM.

Compound `O=C(CCCCCCc1ccccc1)c1nnc(-c2ccccn2)[nH]1` showed an IC50 greater than 10 µM.

`COC(=O)c1cccc(-c2noc(C(=O)CCCCCCc3ccccc3)n2)n1` showed an IC50 greater than 10 µM.

The compound `O=C(CCCCCCc1ccccc1)c1nc(-c2cccc(Cl)n2)no1` had an IC50 greater than 10 µM.

`O=C(CCCCCCc1ccccc1)c1nc(-c2cccc(Br)n2)no1` had an IC50 of 2.04 µM.

`O=C(CCCCCCc1ccccc1)c1nc(-c2ccncc2)co1`: the 50% inhibitory concentration (IC50) is greater than 10 µM.

In the case of `COc1coc(C(=O)CCCCCCc2ccccc2)n1`, the IC50 is greater than 10 µM.
